# High-throughput results deposited in PubChem by The Scripps Research Institute Molecular Screening Center.
# TCR CD3 inh: human TCR-CD3 binding inhibition; TAMRA-labeled TCR probe fluorescence, biochemical; inhibition, % at 9.4 µM; 0.37% of 360,000 active; in the data active means inhibition above about 19%;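 further: recombinant mutant TCR 2C K166C tagged with TAMRA read by polarization; 0% = receptor in buffer alone and 100% = receptor with positive control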
# SIAE primary: blocks human sialic acid acetylesterase. 0.69% of 370,000 active. SIAE FP-Rh probe binding, fluorescence polarization. Q9HAT2. inhibition, % at 9.66 µM;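 active means inhibition above a cutoff: mean of compounds within the control limits plus 3 SD of those, cut at about 17% in these data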;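 further: 0% = plate median of compound wells and 100% = probe without SIAE protein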
# HTRA1 inh: HTRA1 (human) protease inhibition | Q92743 | recombinant HTRA1, FP-rhodamine activity-based probe, fluorescence polarization | inhibition, % at 5.96 µM | 0.5% of 340,000 active; in the data active means inhibition above about 36%;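 further: 0% = enzyme with DMSO and 100% = wells lacking enzyme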
# Target sequence (Q92743 whole entry, looked up): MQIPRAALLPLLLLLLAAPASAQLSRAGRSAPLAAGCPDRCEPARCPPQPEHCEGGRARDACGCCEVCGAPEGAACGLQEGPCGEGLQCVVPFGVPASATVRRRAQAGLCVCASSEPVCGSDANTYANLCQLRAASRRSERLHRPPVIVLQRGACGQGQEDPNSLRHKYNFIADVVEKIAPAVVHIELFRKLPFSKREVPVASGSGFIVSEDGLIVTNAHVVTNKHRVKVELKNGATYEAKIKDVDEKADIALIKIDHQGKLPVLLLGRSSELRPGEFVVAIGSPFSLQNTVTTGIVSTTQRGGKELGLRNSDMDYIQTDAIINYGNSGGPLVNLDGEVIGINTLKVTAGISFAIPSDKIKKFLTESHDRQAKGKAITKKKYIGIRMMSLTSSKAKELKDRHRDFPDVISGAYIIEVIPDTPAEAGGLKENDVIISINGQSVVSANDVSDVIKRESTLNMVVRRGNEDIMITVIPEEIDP
# PRMT1 inh: inhibitors of human PRMT1 | recombinant PRMT1, activity-based probe fluorescence polarization | AID 652257 | 1.3% of 370,000 active | Q99873 | inhibition, % at 2.79 µM;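 active means inhibition above about 21% made by adding two undisclosed values, limit read from the data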
# mABHD4 FP: inhibitors of mouse ABHD4; Q8VD66; purified mABHD4, FP-Rh probe fluorescence polarization; inhibition, % at 8.92 µM; 0.54% of 370,000 active; AID 720543;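 active means inhibition exceeding the mean over every tested compound plus 3 SD, cut at about 30% in these data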;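 further: 0% = plate median of compound wells and 100% = S159A mutant with DMSO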
#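 System: mouse ABHD4 enzyme, wild type / Medium: HEPES pH 7.0, NaCl, Pluronic buffer / Reagent: FP-Rh activity-based fluorescent probe / Control set: S159A mutant high control, sample median low control / Detection: fluorescence polarization with parallel and perpendicular emission, 525/598 nm / Schedule: 45 min + 60 min at 25 °C / Compound dosing: 8.92 µM, single dose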
# PRMT1 confirm: PRMT1 (human) inhibition, FP confirmation | shares compounds with PRMT1 inh | recombinant His-PRMT1, activity-based probe fluorescence polarization | inhibition, % at 2.79 µM | 42% of 3,300 active;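 active means mean inhibition across replicates above the hit cutoff derived for the earlier primary screen, cut at about 22% in these data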
# Active calls of the source: *; · = no result shown. Rows were chosen to be rich in hits. Some 2.5% of all compounds tested hit in one or more screens of this group.
SMILES,TCR CD3 inh,SIAE primary,HTRA1 inh,PRMT1 inh,mABHD4 FP,PRMT1 confirm
CN(C)Cc1c(O)ccc2c(=O)c(-c3ccccc3Cl)c(C(F)(F)F)oc12,10,-1,-6,-3,-3,·
CCSc1nnc([C@H](Cc2ccccc2)NC(=O)OC(C)(C)C)o1,2,-3,0,2,3,·
CCOC(=O)c1c(-c2ccc(C)o2)csc1NC(=S)NC(=O)N(C)C,-5,4,-5,80*,2,12
CC(C)NC(=O)C(=O)Nc1cc2c3c(c1)C(C)C(=O)N3CCC2 (stereo unspecified),8,0,2,3,5,·
Cc1ccc(S(=O)(=O)CCC(=O)c2ccc(O)cc2O)cc1,-7,-5,8,35*,-4,4
O=C(O)CN1C(=O)C2C3CC(C2C1=O)C1C(c2ccc(Cl)cc2)c2sc(=O)[nH]c2SC31 (stereo unspecified),-13,9,5,64*,2,15
CN(C)CCNc1ncnc2c1ncn2[C@H]1CN(CCc2ccccc2)C[C@@H](CO)O1,-1,0,·,-4,-2,·
COc1cnn(-c2ccccc2)c(=O)c1SCc1ccc(Cl)cc1Cl,2,-3,-19,17,-11,·
Cc1c(O)nc(SCC(=O)Nc2nccs2)n(-c2ccccc2F)c1=O,8,3,1,28*,6,18
C=CCc1cccc2cc(C(=O)NCCOC)c(=O)oc12,-9,-6,-2,5,9,·
Nc1ncc2c(n1)CC(c1ccco1)CC2=O (stereo unspecified),-5,16,9,28*,12,4
Cc1ccccc1C(=O)Nc1ccccc1C(=O)N1CCC(C)CC1,-4,16,-3,5,4,·
Cc1cc(C)c2sc(NC(=O)C3=COCCO3)nc2c1,6,-1,-19,-3,6,·
CCCCC(=O)NNC(=O)c1c(O)c2ccccc2[nH]c1=O,18,-9,7,-3,-6,·
c1coc(-c2nc3c([nH]2)CCc2nonc2-3)c1,17,-5,2,72*,12,0
CCOC(=O)N1C(=O)C[C@](Sc2ccc(OC)cc2)(C(=O)N(C)C)[C@H]1c1ccc(OC)cc1,·,2,·,46*,0,37*
Cc1ccc(-n2c(SCC(=O)c3ccc(-c4ccccc4)cc3)nnc2-c2ccc(C(C)(C)C)cc2)cc1,·,-2,·,-3,0,·
Cc1ccc(C(C)C)cc1S(=O)(=O)NC1CC(C)(C)NC(C)(C)C1,2,-8,-34,4,-1,·
O=C(COC(=O)/C=C/c1ccccc1Cl)NC1CCCC1,-1,-1,0,1,0,·
O=C1C=CC(=Nc2ccc3c(c2)Cc2cc(F)ccc2-3)O1,4,-6,-10,74*,4,87*
CCN1CCN(C(=S)c2ccc(Cl)c(Cl)c2)CC1,-3,2,-6,63*,-2,49*
O=C(NC1=C(Nc2ccc(Cl)cc2)C(=O)c2ccccc2C1=O)c1ccccc1,-6,-11,19,0,16,·
O=C(CNC(=O)c1cccs1)c1ccc([N+](=O)[O-])cc1,-8,5,-2,5,1,·
CCN(C(=O)CSc1nnc(-c2ccc(OC)cc2)n1N)c1c(N)n(Cc2ccccc2)c(=O)[nH]c1=O,-1,6,8,36*,8,28*
N=C1/C(=C\c2ccc(SCc3ccco3)o2)C(=O)N=C2SC=NN12,-13,-60,-108,51*,-119,12
SMILES,TCR CD3 inh,SIAE primary,HTRA1 inh,PRMT1 inh,mABHD4 FP,PRMT1 confirm
CCOC(=O)c1ccc(NC(=S)N2CCSC2c2c(F)cc(F)cc2F)cc1 (stereo unspecified),0,-11,-39,89*,-4,-1
CN(C)CCNc1oc(COc2ccc(Cl)cc2Cl)nc1C#N,-2,6,0,9,12,·
CCC(=O)OCCNc1cc(Sc2nccn2C)c2nonc2c1[N+](=O)[O-],4,-1,0,43*,2,65*
CCOC(=O)[C@]12CCCC=C1N(CCCOC)C(=O)[C@@H]2CC(=O)NCc1cccs1,·,7,·,-4,1,·
Clc1ccc(-c2nc3nc4ccccc4nc3n2Cc2ccco2)cc1,-4,-12,-12,27*,-9,13
CN1C(=O)CSC1=Nc1ccc(Br)cc1,0,2,1,-3,1,·
COc1ccc(Cc2c(-c3ccco3)nc3c(C)cc(Br)cn23)c(C)c1,0,-3,·,7,-6,·
O=C(/C=C/c1ccco1)Nc1ccccc1C(=O)O,6,0,·,17,0,·
O=C(CCc1ccccc1)N[C@H]1[C@H](OCc2ccccc2)CCC[C@@]12C(=O)N(Cc1ccccc1)c1ccc(-c3ccsc3)cc12,·,-12,·,7,-11,·
Cc1ccc(S(=O)(=O)N2CCN(C(=O)CN3CCN(c4ccc(O)cc4)CC3)CC2)cc1,1,10,12,34*,14,7
CCn1c(C)c(C(C)=O)c(N2CCN(c3ccccc3)CC2)nc1=S,3,-1,14,37*,19,2
Cc1ccc(C2C3=C(CC(C)(C)CC3=O)Nc3[nH]c(=S)[nH]c(=O)c32)cc1 (stereo unspecified),-1,-7,-6,52*,1,5
COc1ccc(OC)c(/C=N/NC(=O)c2cc(-c3ccc(C)o3)nc3ccccc23)c1,-4,-12,-23,30*,-27,7
O=C(CN1CCN(c2ccc(C(F)(F)F)cn2)CC1)NCc1ccc2c(c1)OCO2,-6,10,-1,-1,-6,·
Cc1ccc(N2C(=O)c3cccc4c(N)ccc(c34)C2=O)c2cccnc12,13,-38,11,94*,4,119*
CCOC(=S)SCc1cn2ccc(C)cc2n1,4,11,7,42*,-2,26*
O=[N+]([O-])c1ccccc1C=Nn1c(-c2cc(-c3ccccc3)n[nH]2)n[nH]c1=S,·,2,·,42*,15,14
CSc1n[nH]c(-c2cccs2)n1,-1,-10,·,-3,7,·
CCCCN=Cc1sc2ccc(OCC)cc2c1O,5,3,-3,30*,-2,32*
Cc1cc(/C=N/NC(N)=S)c(C)n1-c1ccc(Br)cc1,2,9,3,3,0,·
O=C(CSc1ccccn1)Nc1ccc2c(c1)C(=O)c1ccccc1C2=O,6,-3,1,1,8,·
O=S(=O)(CCc1ccccc1)CS(=O)(=O)CCc1ccccc1,8,-2,4,4,-1,·
COc1ccccc1C1CC(c2cccs2)=NN1C(=O)CCC(=O)O (stereo unspecified),-5,-5,-2,-2,-7,·
Cc1ccc(C2/C(=C(/O)c3ccc(Br)cc3)C(=O)C(=O)N2Cc2ccco2)o1 (stereo unspecified),0,7,17,35*,28,10
